In ChEMBL document CHEMBL1255211, “Novel azulene-based derivatives as potent multi-receptor tyrosine kinase inhibitors” (Bioorg Med Chem Lett, 2010):

Legend:
[1] = biological target: T1, Receptor-type tyrosine-protein kinase FLT3 (Homo sapiens, UniProt P36888); assay: Inhibition of FLT3 by time resolved fluorescence method
T1 sequence (P36888 whole entry): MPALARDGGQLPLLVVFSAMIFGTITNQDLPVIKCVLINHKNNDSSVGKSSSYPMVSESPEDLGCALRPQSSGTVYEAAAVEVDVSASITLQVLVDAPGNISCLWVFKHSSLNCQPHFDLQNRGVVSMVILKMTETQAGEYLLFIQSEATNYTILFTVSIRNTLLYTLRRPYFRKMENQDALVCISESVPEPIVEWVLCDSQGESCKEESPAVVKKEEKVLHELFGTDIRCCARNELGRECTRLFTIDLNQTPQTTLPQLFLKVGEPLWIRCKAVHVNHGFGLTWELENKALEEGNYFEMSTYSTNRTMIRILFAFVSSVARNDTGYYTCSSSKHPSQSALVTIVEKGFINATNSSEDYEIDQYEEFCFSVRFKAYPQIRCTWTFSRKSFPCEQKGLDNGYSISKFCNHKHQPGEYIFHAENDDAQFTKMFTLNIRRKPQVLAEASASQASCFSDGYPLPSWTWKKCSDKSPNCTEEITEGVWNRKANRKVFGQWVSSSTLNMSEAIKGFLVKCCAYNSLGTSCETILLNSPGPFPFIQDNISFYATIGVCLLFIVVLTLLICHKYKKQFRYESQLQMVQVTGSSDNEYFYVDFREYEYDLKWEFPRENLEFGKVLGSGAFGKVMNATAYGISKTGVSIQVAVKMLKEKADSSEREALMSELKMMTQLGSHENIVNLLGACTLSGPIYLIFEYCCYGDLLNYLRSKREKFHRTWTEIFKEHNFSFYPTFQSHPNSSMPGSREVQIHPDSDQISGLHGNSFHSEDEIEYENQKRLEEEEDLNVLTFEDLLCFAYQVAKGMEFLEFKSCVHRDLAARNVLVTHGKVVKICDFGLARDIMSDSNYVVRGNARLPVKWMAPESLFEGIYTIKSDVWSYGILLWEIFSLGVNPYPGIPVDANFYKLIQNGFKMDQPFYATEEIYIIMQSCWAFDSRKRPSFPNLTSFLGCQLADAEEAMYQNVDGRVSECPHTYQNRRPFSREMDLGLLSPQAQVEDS

[2] = Tmax in po dosed Sprague-Dawley rat; format: ADME, organism-based; details: in vivo
Outline: (§1)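 Overnight-fasted male SD rats got a single intravenous or oral dose, n = 3 per route. Vehicle was 10% N-methyl-2-pyrrolidone, 20% cremophor EL, 70% phosphate-buffered saline. Plasma was prepared from blood by centrifugation, stored at -80 °C and assayed by LC/MS/MS. Parameters came from noncompartmental analysis and are means of three animals.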

[3] = AUC in iv dosed Sprague-Dawley rat; format: ADME, organism-based; details: plasma; outline: as §1
MV4-11 [4] = assay: Antitumor activity against human MV4-11 cells xenografted in BALB/c mouse assessed as inhibition of tumor growth at 50 mg/kg, po bid for 14 days measured on day 30; format: functional
Outline: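 Female BALB/c nude mice, 6-8 weeks old, were implanted s.c. in the right flank with 1 × 10⁷ MV4-11 cells. Dosing began at tumor size 200-300 mm³, with four mice per group randomized. Treatment was 50 mg/kg oral gavage b.i.d. for 14 days (day 16 to 29) in 10% NMP/20% Cremophor EL/70% saline vehicle. Calipers gave tumor volume = 0.5 × length × width².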

MV4-11 [5] = assay: Cytotoxicity against human MV4-11 cells by MTT assay
[6] = Oral bioavailability in Sprague-Dawley rat; format: ADME, organism-based; details: in vivo; outline: as §1
[7] = biological target: T1, Receptor-type tyrosine-protein kinase FLT3; assay: Inhibition of FLT3 autophosphorylation in human RS4-11 cells by Western blot analysis; format: cell-based
[8] = Cmax in po dosed Sprague-Dawley rat; format: ADME, organism-based; set-up: route oral; details: in vivo; outline: as §1
Rattus norvegicus [9] = assay: Elimination half life in iv dosed Sprague-Dawley rat; format: ADME, organism-based; details: in vivo; outline: as §1
[10] = biological target: Receptor-type tyrosine-protein kinase FLT3 (Homo sapiens, UniProt P36888, ITD); assay: Inhibition of FLT3-ITD autophosphorylation in human MV4-11 cells by Western blot analysis; format: cell-based
Outline: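 Cells were plated at 2-5 × 10⁵ per well and stimulated with the receptor ligand: SCF for c-Kit, VEGF-162 for KDR, FL for FLT-3. Blots were probed with anti-phosphotyrosine PY99 and reprobed with antibodies to c-Kit, KDR or FLT-3.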

[11] = biological target: Mast/stem cell growth factor receptor Kit (Homo sapiens, UniProt P10721); assay: Inhibition of c-Kit autophosphorylation in human Kasumi-1 cells by Western blot analysis; format: cell-based
[12] = biological target: Platelet-derived growth factor receptor beta (Homo sapiens, UniProt P09619); assay: Inhibition of PDGFRbeta autophosphorylation by cell based Western blot analysis
Rattus norvegicus [13] = assay: Volume of distribution at steady state in iv dosed Sprague-Dawley rat; format: ADME, organism-based; details: in vivo; outline: as §1
[14] = biological target: Vascular endothelial growth factor receptor 2 (Homo sapiens, UniProt P35968); assay: Inhibition of KDR autophosphorylation in HUVEC by Western blot analysis; format: cell-based
[15] = AUC in po dosed Sprague-Dawley rat; format: ADME, organism-based; details: plasma; outline: as §1

Platelet-derived growth factor receptor beta, sequence (P09619 whole entry): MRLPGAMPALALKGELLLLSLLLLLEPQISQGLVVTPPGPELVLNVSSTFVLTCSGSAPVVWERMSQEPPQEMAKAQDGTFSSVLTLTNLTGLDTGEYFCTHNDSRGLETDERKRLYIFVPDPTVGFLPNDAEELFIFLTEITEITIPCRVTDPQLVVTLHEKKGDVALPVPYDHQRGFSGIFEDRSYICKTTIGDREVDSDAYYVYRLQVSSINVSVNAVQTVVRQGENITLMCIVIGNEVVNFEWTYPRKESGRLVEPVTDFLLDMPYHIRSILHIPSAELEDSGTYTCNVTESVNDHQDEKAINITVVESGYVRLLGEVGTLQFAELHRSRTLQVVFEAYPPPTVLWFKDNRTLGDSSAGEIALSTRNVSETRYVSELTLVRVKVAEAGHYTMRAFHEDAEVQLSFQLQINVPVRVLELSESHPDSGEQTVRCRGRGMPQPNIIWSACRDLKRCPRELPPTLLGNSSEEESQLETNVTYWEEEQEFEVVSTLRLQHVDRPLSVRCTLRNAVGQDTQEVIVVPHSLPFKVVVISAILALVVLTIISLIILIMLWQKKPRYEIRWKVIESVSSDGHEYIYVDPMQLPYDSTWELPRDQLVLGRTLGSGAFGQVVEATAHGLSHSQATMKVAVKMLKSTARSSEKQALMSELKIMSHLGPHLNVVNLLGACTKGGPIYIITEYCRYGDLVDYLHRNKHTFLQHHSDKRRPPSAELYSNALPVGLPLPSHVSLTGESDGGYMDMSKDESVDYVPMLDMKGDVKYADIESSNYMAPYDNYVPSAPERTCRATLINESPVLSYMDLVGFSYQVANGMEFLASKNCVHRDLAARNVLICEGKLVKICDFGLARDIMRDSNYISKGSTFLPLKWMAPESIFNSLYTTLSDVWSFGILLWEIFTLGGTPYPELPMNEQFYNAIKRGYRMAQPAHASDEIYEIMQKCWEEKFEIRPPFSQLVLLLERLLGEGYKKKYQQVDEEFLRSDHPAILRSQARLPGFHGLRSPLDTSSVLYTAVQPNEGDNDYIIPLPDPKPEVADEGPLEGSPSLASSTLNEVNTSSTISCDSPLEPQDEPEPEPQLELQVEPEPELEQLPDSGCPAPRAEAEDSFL
Mast/stem cell growth factor receptor Kit, sequence (P10721 whole entry): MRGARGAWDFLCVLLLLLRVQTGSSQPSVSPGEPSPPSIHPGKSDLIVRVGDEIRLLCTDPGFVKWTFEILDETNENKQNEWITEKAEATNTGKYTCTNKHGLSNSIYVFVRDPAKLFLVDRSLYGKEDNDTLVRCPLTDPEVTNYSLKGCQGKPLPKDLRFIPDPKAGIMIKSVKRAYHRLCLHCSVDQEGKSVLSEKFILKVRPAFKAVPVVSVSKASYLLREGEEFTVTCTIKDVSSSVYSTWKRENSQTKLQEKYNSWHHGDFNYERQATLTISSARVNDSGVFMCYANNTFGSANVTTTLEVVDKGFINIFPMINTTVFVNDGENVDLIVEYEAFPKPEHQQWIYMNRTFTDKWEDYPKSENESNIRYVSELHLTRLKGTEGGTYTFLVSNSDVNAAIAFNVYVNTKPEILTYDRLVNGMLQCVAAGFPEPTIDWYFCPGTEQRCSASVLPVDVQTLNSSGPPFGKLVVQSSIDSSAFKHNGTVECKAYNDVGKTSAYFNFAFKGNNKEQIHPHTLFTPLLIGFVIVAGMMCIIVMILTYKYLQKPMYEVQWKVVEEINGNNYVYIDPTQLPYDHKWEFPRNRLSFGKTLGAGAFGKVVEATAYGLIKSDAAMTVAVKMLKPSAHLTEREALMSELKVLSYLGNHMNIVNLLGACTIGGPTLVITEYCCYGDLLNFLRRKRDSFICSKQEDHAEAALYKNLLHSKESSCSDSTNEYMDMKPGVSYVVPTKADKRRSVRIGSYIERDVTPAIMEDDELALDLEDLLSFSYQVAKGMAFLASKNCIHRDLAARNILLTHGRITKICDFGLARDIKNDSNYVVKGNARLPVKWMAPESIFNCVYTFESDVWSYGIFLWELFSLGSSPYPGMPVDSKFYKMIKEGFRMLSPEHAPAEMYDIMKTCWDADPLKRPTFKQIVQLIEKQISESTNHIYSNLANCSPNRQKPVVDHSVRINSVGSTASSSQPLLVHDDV
Vascular endothelial growth factor receptor 2, sequence (P35968 whole entry): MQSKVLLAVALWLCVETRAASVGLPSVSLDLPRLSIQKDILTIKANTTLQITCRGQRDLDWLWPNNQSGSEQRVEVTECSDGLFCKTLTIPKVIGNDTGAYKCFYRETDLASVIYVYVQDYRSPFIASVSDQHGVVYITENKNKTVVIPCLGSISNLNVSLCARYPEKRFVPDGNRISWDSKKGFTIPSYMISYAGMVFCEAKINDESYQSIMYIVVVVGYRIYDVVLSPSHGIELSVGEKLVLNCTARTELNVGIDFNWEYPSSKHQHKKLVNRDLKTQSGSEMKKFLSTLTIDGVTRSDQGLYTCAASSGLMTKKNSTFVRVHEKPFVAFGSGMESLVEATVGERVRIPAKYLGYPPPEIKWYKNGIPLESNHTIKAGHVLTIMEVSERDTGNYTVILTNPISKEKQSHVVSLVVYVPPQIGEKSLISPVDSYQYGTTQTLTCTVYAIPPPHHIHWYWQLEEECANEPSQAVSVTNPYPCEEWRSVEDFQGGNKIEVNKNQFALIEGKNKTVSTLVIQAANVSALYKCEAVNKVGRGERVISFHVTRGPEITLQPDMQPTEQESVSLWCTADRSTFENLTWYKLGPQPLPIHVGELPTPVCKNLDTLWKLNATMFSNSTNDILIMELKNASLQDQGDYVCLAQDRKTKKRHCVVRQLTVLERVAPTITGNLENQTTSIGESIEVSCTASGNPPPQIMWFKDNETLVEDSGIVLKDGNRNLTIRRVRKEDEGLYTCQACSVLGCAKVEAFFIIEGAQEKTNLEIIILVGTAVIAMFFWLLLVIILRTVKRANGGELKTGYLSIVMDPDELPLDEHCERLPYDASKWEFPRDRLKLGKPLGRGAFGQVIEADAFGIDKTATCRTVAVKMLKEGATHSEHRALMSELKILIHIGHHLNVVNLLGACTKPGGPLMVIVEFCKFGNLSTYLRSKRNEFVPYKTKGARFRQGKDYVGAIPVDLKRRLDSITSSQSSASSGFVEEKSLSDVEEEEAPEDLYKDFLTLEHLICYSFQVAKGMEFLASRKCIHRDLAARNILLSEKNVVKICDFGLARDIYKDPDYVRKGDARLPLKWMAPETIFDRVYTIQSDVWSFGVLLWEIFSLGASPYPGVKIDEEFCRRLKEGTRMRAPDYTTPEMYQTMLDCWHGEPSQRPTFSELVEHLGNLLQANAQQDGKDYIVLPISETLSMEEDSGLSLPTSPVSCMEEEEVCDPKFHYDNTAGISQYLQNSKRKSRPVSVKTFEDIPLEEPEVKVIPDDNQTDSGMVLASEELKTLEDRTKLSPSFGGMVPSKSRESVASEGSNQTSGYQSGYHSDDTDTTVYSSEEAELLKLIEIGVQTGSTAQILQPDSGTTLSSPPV

| SMILES | IC50 [1] | other results |
| --- | --- | --- |
| Cc1cc(/C=C2\C(=O)Nc3ccccc32)c2cccccc1-2 | > 1 µM | – |
| Cc1cc(/C=C2\C(=O)Nc3ccc(F)c(F)c32)c2ccccc(OCCCN3CCCCC3)c1-2 | 0.017 µM | – |
| O=C1Nc2ccccc2C1=Cc1ccc2cccccc1-2 | 0.47 µM | – |
| Cc1cc(/C=C2\C(=O)Nc3ccc(F)cc32)c2ccccc(OCCCN(C)C)c1-2 | 0.012 µM | – |
| Cc1ccc2c(c1)/C(=C/c1ccc3cccccc1-3)C(=O)N2 | > 1 µM | – |
| Cc1cc(/C=C2\C(=O)Nc3ccc(F)cc32)c2ccccc(OCCN3CCOCC3)c1-2 | 0.019 µM | – |
| Cc1cc(/C=C2\C(=O)Nc3ccc(F)c(F)c32)c2ccccc(OCCCN(C)C)c1-2 | 0.005 µM | – |
| CCN(CC)CCCOc1ccccc2c(/C=C3\C(=O)Nc4ccc(F)cc43)cc(C)c1-2 | 0.039 µM | – |
| CCN(CC)CCCOc1ccccc2c(/C=C3\C(=O)Nc4ccc(F)c(F)c43)cc(C)c1-2 | 0.014 µM | – |
| O=C1Nc2ccc(F)cc2/C1=C/c1ccc2cccccc1-2 | > 1 µM | – |
| Cc1cc(/C=C2\C(=O)Nc3ncc(F)cc32)c2ccccc(OCCCN3CCOCC3)c1-2 | 0.09 µM | – |
| Cc1cc(/C=C2/C(=O)Nc3c(F)cccc32)c2ccccc(OCCCN(C)C)c1-2 | 0.177 µM | – |
| Cc1cc(/C=C2/C(=O)Nc3ccccc32)c2cccccc1-2 | > 1 µM | – |
| Cc1cc(/C=C2/C(=O)Nc3ccc(F)cc32)c2ccccc(OCCCN(C)C)c1-2 | 0.025 µM | – |
| O=C1Nc2ccc(Br)cc2/C1=C\c1ccc2cccccc1-2 | > 1 µM | – |

The next lines start with results.

| IC50 [1] | SMILES | other results |
| --- | --- | --- |
| 0.742 µM | Cc1cc(/C=C2/C(=O)Nc3cc(F)ccc32)c2ccccc(OCCCN(C)C)c1-2 | – |
| > 1 µM | CN(C)S(=O)(=O)c1ccc2c(c1)/C(=C/c1ccc3cccccc1-3)C(=O)N2 | – |
| 0.012 µM | Cc1cc(/C=C2\C(=O)Nc3ccc(F)c(F)c32)c2ccccc(OCCCN3CCOCC3)c1-2 | – |
| 0.023 µM | O=C1Nc2ccc(F)cc2/C1=C/c1cc(F)c2cccccc1-2 | – |
| 1.46 µM | Cc1cc(/C=C2\C(=O)Nc3ncccc32)c2ccccc(OCCCN(C)C)c1-2 | – |
| 0.018 µM | Cc1cc(/C=C2\C(=O)Nc3ccc(F)cc32)c2ccccc(OCCN3CCC(N(C)C)CC3)c1-2 | – |
| 0.098 µM | Cc1cc(C=C2C(=O)Nc3ccc(F)cc32)c2ccccc(OCCN3CCC[C@H]3CO)c1-2 (mixture of isomers) | Tmax [2]: 2 h; AUC [3]: 1.41 µg·h/mL; inhibition in vivo at 50 mg/kg (MV4-11 [4]): 99%; IC50 (MV4-11 [5]): 0.087 µM; bioavailability [6]: 22.8%; IC50 [7]: 0.07 µM; Cmax [8]: 0.566 µg/mL; t1/2 (Rattus norvegicus [9]): 1.8 h; IC50 [10]: 0.067 µM; IC50 [11]: 0.044 µM; IC50 [12]: 0.028 µM; Vss/F (Rattus norvegicus [13]): 1.2324 L/kg; IC50 [14]: 0.186 µM; AUC [15]: 3.22 µg·h/mL |
| 0.06 µM | Cc1cc(/C=C2/C(=O)Nc3ccc(F)cc32)c2cccccc1-2 | – |
| 0.224 µM | Cc1cc(/C=C2\C(=O)Nc3ccc(F)cc32)c2ccccc(OCCCN3CCOCC3)c1-2 | – |
| 0.03 µM | CCN(CC)CCCOc1ccccc2c(/C=C3/C(=O)Nc4ccc(F)cc43)cc(C)c1-2 | – |
| 0.128 µM | Cc1cc(/C=C2\C(=O)Nc3ccc(F)cc32)c2cccccc1-2 | – |
| > 1 µM | O=C1Nc2ccc(Br)cc2/C1=C/c1ccc2cccccc1-2 | – |
| 0.086 µM | Cc1cc(/C=C2\C(=O)Nc3ncc(Br)cc32)c2ccccc(OCCCN3CCOCC3)c1-2 | – |
